Measurements reported in ChEMBL document CHEMBL5214961, “Novel Allosteric Inhibitor-Derived AKT Proteolysis Targeting Chimeras (PROTACs) Enable Potent and Selective AKT Degradation in KRAS/BRAF Mutant Cells” (J Med Chem, 2022).
The source made the active and inactive calls. The rule behind the calls is not given here.

Experiments:
SW-620 [1] = assay: Induction of apoptosis in human SW620 cells harboring KRAS mutant assessed as cell death at 5 uM measured upto 72 hrs; assay type: functional, cell-based
In short: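 SW620 cells given 5 μM compound or DMSO; percent cell death followed with DRAQ7 at 0, 24, 36, 48 and 72 h. Standard errors taken from three independent experiments.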

SW-620 [2] = assay: Antiproliferative activity against human SW620 cells harboring KRAS mutant assessed as inhibition of cell growth incubated for 5 days by IncuCyte live-cell imaging analysis; assay type: functional, cell-based; conditions: SW-620, 120 h, time 5 day
[3] = Toxicity in Swiss albino mouse assessed as clinical signs at 75 mg/kg, ip administered as single dose and measured for 12 hrs; assay type: organism-based; conditions: in vivo
In short: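 Male Swiss albino mice given a single 75 mg/kg IP dose in 5% NMP/5% Solutol HS-15/90% saline; watched for clinical signs across a 12 h pharmacokinetic sampling period.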

[4] = Cmax in Swiss albino mouse at 75 mg/kg, ip administered as single dose and measured for 12 hrs by LC-MS/MS analysis; assay type: ADME, organism-based; design: dose 75 mg/kg, time 12 hrs, route ip; conditions: in vivo
In short: (§1)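 Single IP dose of 75 mg/kg to male Swiss albino mice (six dosed); compound as HCl salt in 5% v/v NMP, 5% v/v Solutol HS-15, 90% v/v normal saline. About 60 μL plasma taken from three mice at 0.5, 1, 2, 4, 8 and 12 h; LC-MS/MS quantitation (LLOQ 1.02 ng/mL); values are means of 3 mice.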

[5] = Tmax in Swiss albino mouse at 75 mg/kg, ip administered as single dose and measured for 12 hrs by LC-MS/MS analysis; assay type: ADME, organism-based; conditions: in vivo; in short: as §1
[6] = Plasma concentration in Swiss albino mouse at 75 mg/kg, ip administered as single dose and measured for 12 hrs by LC-MS/MS analysis; assay type: ADME, organism-based; in short: as §1
[7] = biological target: T1, RAC-beta serine/threonine-protein kinase (Homo sapiens, UniProt P31751); assay: Induction of AKT2 degradation in human SW620 cells at 0.01 to 10 uM incubated for 24 hrs by Western blot analysis; assay type: cell-based; conditions: dose 0.01-10 µM
[8] = biological target: T2, RAC-alpha serine/threonine-protein kinase (Homo sapiens, UniProt P31749); assay: Induction of AKT1 degradation in human SW620 cells at 0.01 to 10 uM incubated for 24 hrs by Western blot analysis; assay type: cell-based; conditions: dose 0.01-10 µM
Target sequence in this assay (P31749 whole entry): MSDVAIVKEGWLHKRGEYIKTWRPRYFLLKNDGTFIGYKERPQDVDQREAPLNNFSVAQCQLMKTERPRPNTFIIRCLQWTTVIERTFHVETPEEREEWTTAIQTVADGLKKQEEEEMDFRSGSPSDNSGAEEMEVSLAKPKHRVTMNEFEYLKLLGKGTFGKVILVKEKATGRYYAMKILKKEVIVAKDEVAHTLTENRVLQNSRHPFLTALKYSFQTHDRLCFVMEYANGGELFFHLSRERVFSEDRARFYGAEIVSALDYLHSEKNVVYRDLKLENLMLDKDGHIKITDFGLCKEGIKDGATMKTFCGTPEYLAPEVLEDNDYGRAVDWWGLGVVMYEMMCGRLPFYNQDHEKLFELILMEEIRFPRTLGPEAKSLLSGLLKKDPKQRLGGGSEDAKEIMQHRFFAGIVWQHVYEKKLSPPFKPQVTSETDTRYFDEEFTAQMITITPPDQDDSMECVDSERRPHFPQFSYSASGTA

PC-3 = assay: Inhibition of colony formation in human PC-3 cells at 0.1 to 10 uM incubated for 2 weeks with media replacement for every 2 days by crystal violet staining based analysis; assay type: functional, cell-based; conditions: dose 0.1-10 µM
In short: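 PC3 cells kept 14 days with compound; compound-containing medium replenished every two days. Viable cells stained with 0.5% crystal violet.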

[9] = biological target: T2, RAC-alpha serine/threonine-protein kinase; assay: Induction of AKT degradation in MS-21 resistant human SW620 cells harboring KRAS-mutant assessed as reduction in total Akt level at 1 uM incubated for 24 hrs by Western blot analysis; assay type: cell-based
In short: (§2)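 Cells grown in DMEM with 10% FBS at 37 °C, 5% CO2, then exposed to compound at 1 μM for 24 h. Lysates made in 2X urea/SDS sample buffer, run on 4–12% Bis-Tris gels, transferred to PVDF, probed for total AKT overnight at 4 °C; HRP/chemiluminescence detection with β-actin as loading control.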
Target sequence in this assay (P31749 whole entry): as above

[10] = biological target: T2, RAC-alpha serine/threonine-protein kinase; assay: Induction of AKT degradation in MS-21 resistant human MIA PaCa-2 cells harboring KRAS-mutant assessed as reduction in total Akt level at 1 uM incubated for 24 hrs by Western blot analysis; assay type: cell-based
Target sequence in this assay (P31749 whole entry): as above

[11] = biological target: T2, RAC-alpha serine/threonine-protein kinase; assay: Inhibition of AKT1 (unknown origin) preincubated for 20 mins followed by [33P]-ATP addition measured after 120 mins by hotspot kinase assay
Target sequence in this assay (P31749 whole entry): as above

[12] = biological target: T1, RAC-beta serine/threonine-protein kinase; assay: Inhibition of AKT2 (unknown origin) preincubated for 20 mins followed by [33P]-ATP addition measured after 120 mins by hotspot kinase assay
[13] = biological target: RAC-gamma serine/threonine-protein kinase (Homo sapiens, UniProt Q9Y243); assay: Inhibition of AKT3 (unknown origin) preincubated for 20 mins followed by [33P]-ATP addition measured after 120 mins by hotspot kinase assay
[14] = biological target: T2, RAC-alpha serine/threonine-protein kinase; assay: Induction of AKT degradation in MS21-resistant human SW620 cells harboring KRAS/BRAF mutant assessed as reduction in total AKT level incubated for 24 hrs by Western blot analysis; assay type: cell-based
In short: (§3)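 Dose-response in DMEM/10% FBS culture: compound at the indicated concentrations, up to 10 μM, for 24 h. Total AKT read by western blot of urea/SDS lysates with β-actin loading control; in SW620 a DC50 was fitted from the concentration-response blot data.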
Target sequence in this assay (P31749 whole entry, looked up, change not shown): as the sequence (P31749 whole entry) above

[15] = biological target: T2, RAC-alpha serine/threonine-protein kinase; assay: Induction of AKT degradation in MS21-resistant human SW620 cells harboring KRAS/BRAF mutant assessed as reduction in total AKT level at 100 nM incubated for 24 hrs by Western blot analysis relative to control; assay type: cell-based; design: scale not given: the % may be the effect or the level left; in short: as §3
Target sequence in this assay (P31749 whole entry): as above

[16] = biological target: T2, RAC-alpha serine/threonine-protein kinase; assay: Induction of AKT degradation in MS21-resistant human COLO 205 cells harboring BRAF mutant assessed as reduction in total AKT level at 1 uM incubated for 24 hrs by Western blot analysis; assay type: cell-based; in short: as §2
Target sequence in this assay (P31749 whole entry): as above

[17] = biological target: T2, RAC-alpha serine/threonine-protein kinase; assay: Induction of AKT degradation in MS21-resistant human HT-29 cells harboring BRAF/PI3KA mutant assessed as reduction in total AKT level at 1 uM incubated for 24 hrs by Western blot analysis; assay type: cell-based; in short: as §2
[18] = biological target: T2, RAC-alpha serine/threonine-protein kinase; assay: Induction of AKT degradation in MS21-resistant human SK-MEL-239 cells harboring BRAF mutant assessed as reduction in total AKT level at 1 uM incubated for 24 hrs by Western blot analysis; assay type: cell-based; in short: as §2
[19] = biological target: T2, RAC-alpha serine/threonine-protein kinase; assay: Induction of AKT degradation in MS21-resistant human PANC-1 cells harboring […] mutant assessed as reduction in total AKT level at 1 uM incubated for 24 hrs by Western blot analysis; assay type: cell-based; in short: as §2
[20] = biological target: T2, RAC-alpha serine/threonine-protein kinase; assay: Induction of AKT degradation in MS21-resistant human PANC-1 cells harboring […] mutant assessed as reduction in total AKT level incubated for 24 hrs by Western blot analysis; assay type: cell-based; conditions: dose 0.01-10 µM, DDE = dose-dependent effect; in short: as §3
[21] = biological target: T2, RAC-alpha serine/threonine-protein kinase; assay: Induction of AKT degradation in MS21-resistant human PANC-1 cells harboring […] mutant assessed as reduction in total AKT level at 100 nM incubated for 24 hrs by Western blot analysis relative to control; assay type: cell-based; design: scale not given: the % may be the effect or the level left; in short: as §3
[22] = biological target: T2, RAC-alpha serine/threonine-protein kinase; assay: Induction of AKT degradation in MS21-resistant human SW620 cells harboring KRAS/BRAF mutant assessed as reduction in total AKT level at 1 uM by Western blot analysis; assay type: cell-based; conditions: time 1-24 hrs, TDE = time-dependent effect
In short: (§4)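 SW620 time course: cells given 1 μM compound, with lysates harvested at several time points up to 24 h. Total AKT probed by western blot with β-actin as loading control.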

[23] = biological target: T2, RAC-alpha serine/threonine-protein kinase; assay: Induction of AKT degradation in MS21-resistant human SW620 cells harboring KRAS/BRAF mutant assessed as reduction in total AKT level at 1 uM measured after 12 hrs by Western blot analysis relative to control; assay type: cell-based; design: scale not given: the % may be the effect or the level left; in short: as §4
[24] = biological target: T2, RAC-alpha serine/threonine-protein kinase; assay: Induction of AKT degradation in human SW620 cells assessed as reduction in total AKT level at 1 uM measured after 18 hrs by TMT-MS analysis; assay type: cell-based
In short: (§5)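 SW620 cells treated at 1 μM for 18 h, two biological replicates per condition. Lysates in 8 M urea were reduced with DTT, alkylated with iodoacetamide, digested with trypsin, labeled with TMT, split into 22 fractions and analyzed by nanoLC-MS/MS on a Q-Exactive HF-X. Output is log2 fold change against p value.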

[25] = biological target: Proline-rich AKT1 substrate 1 (Homo sapiens) (UniProt Q96B36); assay: Inhibition of PRAS40 phosphorylation in human SW620 cells at 1 uM measured after 18 hrs by TMT-MS analysis; assay type: cell-based
[26] = biological target: T1, RAC-beta serine/threonine-protein kinase; assay: Induction of AKT2 degradation in human SW620 cells assessed as reduction in total AKT level at 1 uM measured after 18 hrs by TMT-MS analysis; assay type: cell-based; in short: as §5

T1 sequence (P31751 whole entry): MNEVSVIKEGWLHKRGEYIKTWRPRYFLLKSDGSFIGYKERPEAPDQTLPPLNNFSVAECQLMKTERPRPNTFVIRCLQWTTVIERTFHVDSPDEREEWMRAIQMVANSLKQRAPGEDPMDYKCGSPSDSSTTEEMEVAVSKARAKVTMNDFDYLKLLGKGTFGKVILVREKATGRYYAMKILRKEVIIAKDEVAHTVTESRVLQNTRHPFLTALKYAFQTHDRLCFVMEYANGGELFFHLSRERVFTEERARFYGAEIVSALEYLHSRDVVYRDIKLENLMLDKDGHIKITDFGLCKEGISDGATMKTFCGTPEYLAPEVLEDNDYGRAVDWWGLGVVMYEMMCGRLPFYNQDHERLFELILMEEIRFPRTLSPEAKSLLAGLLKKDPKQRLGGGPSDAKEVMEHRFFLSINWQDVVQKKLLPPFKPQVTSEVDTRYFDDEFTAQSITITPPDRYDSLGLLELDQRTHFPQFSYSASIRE
RAC-gamma serine/threonine-protein kinase, sequence (Q9Y243 whole entry): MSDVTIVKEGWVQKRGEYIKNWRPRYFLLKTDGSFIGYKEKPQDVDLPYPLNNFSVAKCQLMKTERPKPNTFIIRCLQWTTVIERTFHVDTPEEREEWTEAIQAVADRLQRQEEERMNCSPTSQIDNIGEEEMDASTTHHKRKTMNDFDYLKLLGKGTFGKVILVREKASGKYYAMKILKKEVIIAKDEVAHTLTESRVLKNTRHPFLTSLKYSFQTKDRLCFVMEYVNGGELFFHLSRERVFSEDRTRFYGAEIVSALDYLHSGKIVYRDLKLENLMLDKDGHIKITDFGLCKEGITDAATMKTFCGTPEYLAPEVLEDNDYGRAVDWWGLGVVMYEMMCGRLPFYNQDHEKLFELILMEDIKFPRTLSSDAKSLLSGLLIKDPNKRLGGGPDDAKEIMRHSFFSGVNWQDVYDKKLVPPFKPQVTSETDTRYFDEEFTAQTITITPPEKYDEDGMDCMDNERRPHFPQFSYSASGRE

- GI50 (SW-620 [2]): 3100 nM
- Cmax [4]: 1000 nM
- Tmax [5]: 30 min
- concentration at 12 h [6]: > 100 nM
- Activity [7]: Active
- Activity [8]: Active
- Activity [9]: Active
- Activity [10]: Active
- IC50 [11]: 798 nM
- IC50 [12]: 90 nM
- IC50 [13]: 544 nM
- EC50 [14]: 23 nM
- Activity [15]: 100%
- Activity [16]: Active
- Activity [17]: Active
- Activity [18]: Active
- Activity [19]: Active
- Activity [20]: Dde
- Activity [21]: 100%
- Activity [22]: Tde
- Activity [23]: 100%
- Activity [24]: Active
- inhibition [25]: Active
- Activity [26]: Active
SMILES: Cc1ncsc1-c1ccc([C@H](C)NC(=O)[C@@H]2C[C@@H](O)CN2C(=O)[C@@H](NC(=O)CCCCCCCCCCNC(=O)CCc2cccc(-c3ccc4nc(-c5cccnc5N)n(-c5ccc(C6(N)CCC6)cc5)c4n3)c2)C(C)(C)C)cc1
- Activity (SW-620 [1]): Active
- Activity [3]: Non-Toxic
- inhibition (PC-3): Active
